In one test the test system is HT-29. The experiment in a line: Antiproliferative activity against human HT-29 cells after 48 hrs by MTT assay. Format: functional, cell-based. The note with it: HT-29, 48 h. In a few lines:
(§1)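 Cells seeded at 3,000-5,000/well by doubling time and grown 24 h (37 °C, 5% CO2). HT-29/U87MG kept in DMEM + 10% FBS; A549/PC-3/HaCaT in RPMI-1640 + 10% FBS. Compounds for 48 h, then MTT 4 h, formazan dissolved in DMSO, A570 minus A630. % inhibition vs DMSO-treated cells; IC50 by probit. Three independent experiments in quadruplicate; mean ± SD.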

A short description of test [1]: Antiproliferative activity against human PC3 cells after 48 hrs by MTT assay. Type of test: functional, cell-based. The note with it: PC-3, 48 h. A digest of the protocol:
as §1

A further test concerns A549. The experiment in a line: Antiproliferative activity against human A549 cells after 48 hrs by MTT assay. Type of test: functional, cell-based. The note with it: A549, 48 h. A digest of the protocol: as §1
Test [2] in a line: Antiproliferative activity against human U87MG cells after 48 hrs by MTT assay. Type of test: functional, cell-based, U-87MG ATCC. The note with it: U-87 MG. In a few lines: as §1
A further test has as its system HaCaT. The experiment in a line: Antiproliferative activity against human HaCaT cells after 48 hrs by MTT assay. Type of test: cell-based. A digest of the protocol: as §1

IC50 data for 27 compounds are collected here from ChEMBL document CHEMBL3804806, “Synthesis of (Z)-1-(1,3-diphenyl-1H-pyrazol-4-yl)-3-(phenylamino)prop-2-en-1-one derivatives as potential anticancer and apoptosis inducing agents” (Eur J Med Chem, 2016).

Where only a bound is given, the exact number is not on record here.

With `COc1ccc(-c2nn(-c3ccccc3)cc2C(=O)/C=C\Nc2ccc(C(F)(F)F)cc2)cc1`, the IC50 was 9.87 µM in the test on HT-29; over 50 µM in test [1]; over 50 µM in the test on A549; over 50 µM in test [2]; over 50 µM in the test with HaCaT.
On to `O=C(/C=C\Nc1ccc(F)cc1)c1cn(-c2ccccc2)nc1-c1ccccc1`, for which the IC50 in the test with HT-29 was 6.87 µM; in test [1], 7.98 µM; in the test on A549, 4.67 µM; in test [2], 10.2 µM; in the test with HaCaT it was 34.2 µM.
On the same counts, the results for `O=C(/C=C\Nc1ccc(F)cc1)c1cn(-c2ccccc2)nc1-c1ccc(F)cc1` are 6.5 µM, 7.9 µM, 5.78 µM, 18.2 µM and over 50 µM.
As for `O=C(/C=C\Nc1ccc(C(F)(F)F)cc1)c1cn(-c2ccccc2)nc1-c1ccc(Cl)cc1`, the IC50 (in the test with HT-29; in test [1]; in the test with A549; in test [2]; with HaCaT) was over 50 µM in each case.
Regarding `COc1ccc(N/C=C\C(=O)c2cn(-c3ccccc3)nc2-c2ccc(Cl)cc2)cc1`, the IC50 came out at 8.93 µM in the test on HT-29; 10.7 µM in test [1]; 6.46 µM in the test on A549; 6.89 µM in test [2]; 30.8 µM in the test on HaCaT.
On to `COc1cc(N/C=C\C(=O)c2cn(-c3ccccc3)nc2-c2ccc(F)cc2)cc(OC)c1OC`, for which the concentration for half-maximal inhibition (IC50) was 7.77 µM in the test with HT-29; 4.89 µM in test [1]; 9.35 µM in the test with A549; 12.6 µM in test [2]; 32.8 µM in the test on HaCaT.
On to `COc1cc(-c2nn(-c3ccccc3)cc2C(=O)/C=C\Nc2ccc(Cl)cc2)cc(OC)c1OC`, for which the IC50 was 7.68 µM with HT-29; 11.2 µM in test [1]; 8.67 µM in the test with A549; 3.21 µM in test [2]; 30.2 µM in the test with HaCaT.
For `O=C(/C=C\Nc1ccc(Cl)cc1)c1cn(-c2ccccc2)nc1-c1ccc(Cl)cc1` the same measures were 4.65 µM, 3.89 µM, 3.67 µM, 13.1 µM and 23.4 µM.
As for `COc1cc(-c2nn(-c3ccccc3)cc2C(=O)/C=C\Nc2ccc(F)cc2)cc(OC)c1OC`, the IC50 with HT-29 was 12.5 µM; in test [1], 7.7 µM; with A549, 15.6 µM; in test [2], 4.78 µM; with HaCaT it was 25.7 µM.
Turning to `COc1cc(-c2nn(-c3ccccc3)cc2C(=O)/C=C\Nc2ccc(C(F)(F)F)cc2)cc(OC)c1OC`, the concentration for half-maximal inhibition (IC50) (with HT-29; in test [1]; in the test on A549; in test [2]; with HaCaT) was over 50 µM each time.
With `COc1ccc(-c2nn(-c3ccccc3)cc2C(=O)/C=C\Nc2ccc(Cl)cc2)cc1`, the IC50 with HT-29 stood at 4.76 µM; in test [1] it was 3.89 µM; in the test with A549 it was 2.97 µM; in test [2], 8.86 µM; with HaCaT, 20.9 µM.
Turning to `O=C(/C=C\Nc1ccc(F)cc1)c1cn(-c2ccccc2)nc1-c1ccc(Cl)cc1`, the IC50 was over 50 µM in the test on HT-29; over 50 µM in test [1]; over 50 µM in the test on A549; 17.9 µM in test [2]; over 50 µM in the test on HaCaT.
Consider `O=C(/C=C\Nc1ccc(Cl)cc1)c1cn(-c2ccccc2)nc1-c1ccccc1`, for which the IC50 with HT-29 is 3.61 µM; in test [1], 5.2 µM; with A549 it was 14.1 µM; in test [2] it was 11.4 µM; in the test with HaCaT, 28.4 µM.
Turning to `O=C(/C=C\Nc1ccc(C(F)(F)F)cc1)c1cn(-c2ccccc2)nc1-c1ccccc1`, the concentration for half-maximal inhibition (IC50) (in the test with HT-29; in test [1]; in the test on A549; in test [2]; in the test on HaCaT) was over 50 µM throughout.
With `COc1ccc(-c2nn(-c3ccccc3)cc2C(=O)/C=C\Nc2ccc(F)cc2)cc1`, the IC50 is 7.65 µM in the test with HT-29; 5.73 µM in test [1]; 3.98 µM in the test with A549; 8.91 µM in test [2]; 8.91 µM with HaCaT.
For `COc1ccc(-c2nn(-c3ccccc3)cc2C(=O)/C=C\Nc2cc(OC)c(OC)c(OC)c2)cc1`, the 50% inhibitory concentration (IC50) in the test with HT-29 is 14.6 µM; in test [1], 18.9 µM; with A549 it was 11.2 µM; in test [2], over 50 µM; in the test on HaCaT, over 50 µM.
Turning to `O=C(/C=C\Nc1ccc(C(F)(F)F)cc1)c1cn(-c2ccccc2)nc1-c1ccc(F)cc1`, the IC50 (with HT-29; in test [1]; in the test on A549; in test [2]; in the test with HaCaT) was over 50 µM in each case.
For the compound `COc1ccc(N/C=C\C(=O)c2cn(-c3ccccc3)nc2-c2cc(OC)c(OC)c(OC)c2)cc1`, the 50% inhibitory concentration (IC50) in the test with HT-29 is 5.78 µM; in test [1], 9.6 µM; with A549, 4.78 µM; in test [2] it was 12.8 µM; with HaCaT, over 50 µM.
On the same counts, the results for `COc1ccc(N/C=C\C(=O)c2cn(-c3ccccc3)nc2-c2ccc(OC)cc2)cc1` are 8.76 µM, 13.4 µM, 6.78 µM, over 50 µM and over 50 µM.
Turning to `COc1cc(-c2nn(-c3ccccc3)cc2C(=O)/C=C\Nc2ccc(O)cc2)cc(OC)c1OC`, the IC50 in the test with HT-29 is 2.5 µM; in test [1], 4.6 µM; in the test with A549 it was 3.16 µM; in test [2], 1.8 µM; in the test with HaCaT, 17.6 µM.
For `COc1ccc(N/C=C\C(=O)c2cn(-c3ccccc3)nc2-c2ccccc2)cc1` the same measures were 1.56 µM, 6.4 µM, 3.25 µM, over 50 µM and over 50 µM.
For `O=C(/C=C\Nc1ccc(Cl)cc1)c1cn(-c2ccccc2)nc1-c1ccc(F)cc1` the same measures were 4.6 µM, 3.8 µM, 6.7 µM, 8.9 µM and 21.3 µM.
On the same counts, the results for `COc1cc(N/C=C\C(=O)c2cn(-c3ccccc3)nc2-c2cc(OC)c(OC)c(OC)c2)cc(OC)c1OC` are 8.4 µM, 14.1 µM, 7.98 µM, 5.1 µM and 20.9 µM.
Consider `COc1cc(N/C=C\C(=O)c2cn(-c3ccccc3)nc2-c2ccc(Cl)cc2)cc(OC)c1OC`, for which the 50% inhibitory concentration (IC50) in the test with HT-29 came to 12.7 µM; in test [1] it was 9.98 µM; with A549, 5.64 µM; in test [2] it was 17.8 µM; in the test with HaCaT, 46.6 µM.
For `O=C(/C=C\Nc1ccc(O)cc1)c1cn(-c2ccccc2)nc1-c1ccccc1` the same measures were 5 µM, 3.6 µM, 3.21 µM, 4.29 µM and 44.6 µM.
For `COc1ccc(N/C=C\C(=O)c2cn(-c3ccccc3)nc2-c2ccc(F)cc2)cc1` the same measures were 3.2 µM, 4.6 µM, 8.9 µM, 2.5 µM and 19.6 µM.
For `O=c1[nH]cc(F)c(=O)[nH]1` [FLUOROURACIL], the IC50 in the test with HT-29 stood at 2.8 µM; in test [1], 2.76 µM; in the test with A549, 3.98 µM; in test [2], 3.65 µM; in the test on HaCaT it was 16.1 µM.
